Assay results: ChEMBL document CHEMBL1821556, “Structure-activity relationships of antitubercular nitroimidazoles. 3. Exploration of the linker and lipophilic tail of ((s)-2-nitro-6,7-dihydro-5H-imidazo[2,1-b][1,3]oxazin-6-yl)-(4-trifluoromethoxybenzyl)amine (6-amino PA-824)” (J Med Chem, 2011)

What was measured:
[1] = substrate: COC(=O)c1cc(CN[C@@H]2COc3nc([N+](=O)[O-])cn3C2)ccc1OC(F)(F)F; test: (§1) Ratio of Kcat to Km for Mycobacterium tuberculosis deazaflavin-dependent nitroreductase
In short: (§2)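 Each compound was tested as a substrate of Mtb deazaflavin-dependent nitroreductase (Ddn). kcat/KM was derived from the kinetics of reduced F420 reoxidation. Assays were repeated in two independent laboratories until concordant, and values are averages of multiple measurements.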

[2] = substrate: O=[N+]([O-])c1cn2c(n1)OC[C@@H](OCc1ccc(OC(F)(F)F)cc1)C2; test: as §1; in short: as §2
[3] = substrate: COc1cc(CO[C@@H]2COc3nc([N+](=O)[O-])cn3C2)ccc1OC(F)(F)F; test: as §1; in short: as §2
[4] = substrate: O=[N+]([O-])c1cn2c(n1)OC[C@@H](NC(CO)c1ccc(OC(F)(F)F)cc1)C2; test: as §1; in short: as §2
[5] = substrate: O=[N+]([O-])c1cn2c(n1)OC[C@@H](NCc1ccc(OC(F)(F)F)c(O)c1)C2; test: as §1; in short: as §2
[6] = substrate: O=C(c1ccc(Cl)cc1)N(Cc1ccc(OC(F)(F)F)cc1)[C@@H]1COc2nc([N+](=O)[O-])cn2C1; test: as §1; in short: as §2
[7] = substrate: O=C(c1ccccc1Cl)N(Cc1ccc(OC(F)(F)F)cc1)[C@@H]1COc2nc([N+](=O)[O-])cn2C1; test: as §1; in short: as §2
[8] = substrate: O=[N+]([O-])c1cn2c(n1)OC[C@@H](NCc1ccc(OC(F)(F)F)cc1Br)C2; test: as §1; in short: as §2
[9] = substrate: O=[N+]([O-])c1cn2c(n1)OC[C@@H](NCc1ccc(OC(F)(F)F)c(Oc3ccccc3)c1)C2; test: as §1; in short: as §2
[10] = substrate: CC(=O)N(Cc1ccc(OC(F)(F)F)cc1)[C@@H]1COc2nc([N+](=O)[O-])cn2C1; test: as §1; in short: as §2
[11] = substrate: O=[N+]([O-])c1cn2c(n1)OC[C@@H](NCc1ccc(OC(F)(F)F)cc1OC1CC1)C2; test: as §1; in short: as §2
[12] = substrate: O=[N+]([O-])c1cn2c(n1)OC[C@@H](NCc1ccc(OC(F)(F)F)cc1Cl)C2; test: as §1; in short: as §2
[13] = substrate: CC(C)N(Cc1ccc(OC(F)(F)F)cc1)[C@@H]1COc2nc([N+](=O)[O-])cn2C1; test: as §1; in short: as §2
[14] = substrate: O=[N+]([O-])c1cn2c(n1)OC[C@@H](NCc1ccc(OC(F)(F)F)cc1N1CCOCC1)C2; test: as §1; in short: as §2
[15] = substrate: O=[N+]([O-])c1cn2c(n1)OC[C@@H](NCc1ccc(OC(F)(F)F)cc1N1CCCCC1)C2; test: as §1; in short: as §2
[16] = substrate: CCC(N[C@@H]1COc2nc([N+](=O)[O-])cn2C1)c1ccc(OC(F)(F)F)cc1; test: as §1; in short: as §2
[17] = substrate: O=[N+]([O-])c1cn2c(n1)OC[C@@H](NC(c1ccc(OC(F)(F)F)cc1)c1ncco1)C2; test: as §1; in short: as §2
[18] = substrate: CCNC(=O)N(Cc1ccc(OC(F)(F)F)cc1)[C@@H]1COc2nc([N+](=O)[O-])cn2C1; test: as §1; in short: as §2
[19] = substrate: COc1cc(CN[C@@H]2COc3nc([N+](=O)[O-])cn3C2)ccc1OC(F)(F)F; test: as §1; in short: as §2
[20] = substrate: O=[N+]([O-])c1cn2c(n1)OC[C@@H](NCc1ccc(OC(F)(F)F)cc1OCc1ccccc1)C2; test: as §1; in short: as §2
[21] = substrate: CN1CCN(c2cc(CN[C@@H]3COc4nc([N+](=O)[O-])cn4C3)ccc2OC(F)(F)F)CC1; test: as §1; in short: as §2
[22] = substrate: CN1CCN(c2cc(OC(F)(F)F)ccc2CN[C@@H]2COc3nc([N+](=O)[O-])cn3C2)CC1; test: as §1; in short: as §2
[23] = substrate: CCCC(N[C@@H]1COc2nc([N+](=O)[O-])cn2C1)c1ccc(OC(F)(F)F)cc1; test: as §1; in short: as §2
[24] = substrate: O=[N+]([O-])c1cn2c(n1)OC[C@@H](OCc1ccc(OC(F)(F)F)c(F)c1)C2; test: as §1; in short: as §2
[25] = substrate: O=CN(Cc1ccc(OC(F)(F)F)cc1)[C@@H]1COc2nc([N+](=O)[O-])cn2C1; test: as §1; in short: as §2
[26] = substrate: O=[N+]([O-])c1cn2c(n1)OC[C@@H](OCc1ccc(OC(F)(F)F)c(O)c1)C2; test: as §1; in short: as §2
[27] = substrate: COc1cc(OC(F)(F)F)ccc1CN[C@@H]1COc2nc([N+](=O)[O-])cn2C1; test: as §1; in short: as §2
[28] = substrate: O=[N+]([O-])c1cn2c(n1)OC[C@@H](NCc1ccc(OC(F)(F)F)c(Cl)c1)C2; test: as §1; in short: as §2
[29] = substrate: O=[N+]([O-])c1cn2c(n1)OC[C@@H](NCc1ccc(OC(F)(F)F)cc1Oc1ccccc1)C2; test: as §1; in short: as §2
[30] = substrate: O=[N+]([O-])c1cn2c(n1)OC[C@@H](NCc1ccc(OC(F)(F)F)cc1F)C2; test: as §1; in short: as §2
[31] = substrate: O=[N+]([O-])c1cn2c(n1)OC[C@@H](NC(c1ccc(OC(F)(F)F)cc1)c1ncc[nH]1)C2; test: as §1; in short: as §2
[32] = substrate: CN(Cc1ccc(OC(F)(F)F)cc1)[C@@H]1COc2nc([N+](=O)[O-])cn2C1; test: as §1; in short: as §2
[33] = substrate: O=C(c1cccc(Cl)c1)N(Cc1ccc(OC(F)(F)F)cc1)[C@@H]1COc2nc([N+](=O)[O-])cn2C1; test: as §1; in short: as §2
[34] = substrate: O=[N+]([O-])c1cn2c(n1)OC[C@@H](NCc1ccc(OC(F)(F)F)cc1OCC1CC1)C2; test: as §1; in short: as §2
[35] = substrate: O=[N+]([O-])c1cn2c(n1)OC[C@@H](NCc1ccc(OC(F)(F)F)c(F)c1)C2; test: as §1; in short: as §2
[36] = substrate: CCCN(Cc1ccc(OC(F)(F)F)cc1)[C@@H]1COc2nc([N+](=O)[O-])cn2C1; test: as §1; in short: as §2
[37] = substrate: CC(N[C@@H]1COc2nc([N+](=O)[O-])cn2C1)c1ccc(OC(F)(F)F)cc1; test: as §1; in short: as §2
[38] = substrate: NC(=O)C(N[C@@H]1COc2nc([N+](=O)[O-])cn2C1)c1ccc(OC(F)(F)F)cc1; test: as §1; in short: as §2
[39] = substrate: O=[N+]([O-])c1cn2c(n1)OC[C@@H](NCc1ccc(OC(F)(F)F)c(N3CCOCC3)c1)C2; test: as §1; in short: as §2
[40] = substrate: O=[N+]([O-])c1cn2c(n1)OC[C@@H](NC(CCO)c1ccc(OC(F)(F)F)cc1)C2; test: as §1; in short: as §2
[41] = substrate: CCCCC(N[C@@H]1COc2nc([N+](=O)[O-])cn2C1)c1ccc(OC(F)(F)F)cc1; test: as §1; in short: as §2
[42] = substrate: O=[N+]([O-])c1cn2c(n1)OC[C@@H](NCc1ccc(OC(F)(F)F)cc1O)C2; test: as §1; in short: as §2
[43] = substrate: O=C(c1ccccc1)N(Cc1ccc(OC(F)(F)F)cc1)[C@@H]1COc2nc([N+](=O)[O-])cn2C1; test: as §1; in short: as §2
[44] = substrate: O=[N+]([O-])c1cn2c(n1)OC[C@@H](NCc1ccc(OC(F)(F)F)cc1)C2; test: as §1; in short: as §2

B1: Deazaflavin-dependent nitroreductase (Mycobacterium tuberculosis), P9WP15 (protein)
chain: MPKSPPRFLNSPLSDFFIKWMSRINTWMYRRNDGEGLGGTFQKIPVALLTTTGRKTGQPRVNPLYFLRDGGRVIVAASKGGAEKNPMWYLNLKANPKVQVQIKKEVLDLTARDATDEERAEYWPQLVTMYPSYQDYQSWTDRTIPIVVCEP
In the case of B1, the kcat/Km [1] is reported as 0.17, the kcat/Km [2] is reported as 0.15 and the kcat/Km [3] is reported as 0.24. For the same protein, the kcat/Km [4] was 0.15, the kcat/Km [5] was 0.13 and the kcat/Km [6] was 0.37. For the same protein, the kcat/Km [7] was 0.13, the kcat/Km [8] was 0.25 and the kcat/Km [9] was 0.13. The kcat/Km [10] was 0.02, the kcat/Km [11] was 0.31 and the kcat/Km [12] was 0.27. For the same protein, the kcat/Km [13] was 0.04, the kcat/Km [14] was 0.19 and the kcat/Km [15] was 0.42. The kcat/Km [16] was 0.14, the kcat/Km [17] was 0.2 and the kcat/Km [18] was 0. It also gave a kcat/Km [19] of 0.19, a kcat/Km [20] of 0.31 and a kcat/Km [21] of 0.16. It also gave a kcat/Km [22] of 0.17, a kcat/Km [23] of 0.31 and a kcat/Km [24] of 0.33. For the same protein, the kcat/Km [25] was 0.07, the kcat/Km [26] was 0.14 and the kcat/Km [27] was 0.15. For the same protein, the kcat/Km [28] was 0.31, the kcat/Km [29] was 0.42 and the kcat/Km [30] was 0.2. It also gave a kcat/Km [31] of 0.17, a kcat/Km [32] of 0.25 and a kcat/Km [33] of 0.25. The kcat/Km [34] was 0.37, the kcat/Km [35] was 0.21 and the kcat/Km [36] was 0.32. It also gave a kcat/Km [37] of 0.09, a kcat/Km [38] of 0.12 and a kcat/Km [39] of 0.1. It also gave a kcat/Km [40] of 0.21, a kcat/Km [41] of 0.4 and a kcat/Km [42] of 0.18. It also gave a kcat/Km [43] of 0.16 and a kcat/Km [44] of 0.17.
